# Bioassay records as filed in PubChem BioAssay.
# The full list was thinned out, with hits kept by preference.
# PGC1a Ac signal = raises PGC1a acetylation signal in U2OS cells. U2OS PGC1a acetylation AlphaScreen, overnight. activation, % at 15.6 µM. hit rate 0.21% among 350,000;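 active means every replicate reaching activation of at least 50%, whatever the mean replicate activation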;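 further: hits raise the AlphaScreen acetylation signal above neutral controls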
#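 System: flag-PGC1a/GCN5 U2OS cells / Input: 7000 cells/well / Compound: single test concentration per compound / Incubation: overnight compound treatment, 37 °C / Technique: AlphaScreen on lysates with anti-acetyl-lysine antibody, acceptor and donor beads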
# Numbers stand for hits; i = inactive.
SMILES,PGC1a Ac signal
C[C@H](CO)N1C[C@H](C)[C@H](CN(C)Cc2ccc(C(=O)Nc3ccccc3N)cc2)Oc2c(NC(=O)c3ccncc3)cccc2C1=O,i
C(=C\c1ccccc1)/CN1CCN(C(c2ccnc3ccccc23)c2nnnn2C2CCCCC2)CC1 (centres undefined),64.7
C#CCN(C[C@@H]1[C@@H](OC(=O)NCCCCCC)[C@@H](OC(=O)NCCCCCC)Cn2c(=O)ccc(=O)n21)S(=O)(=O)c1ccc(C)cc1,i
CCOCCOC(=O)C(C)Oc1ccc(Oc2nc(Cl)ccc2Cl)cc1 (centres undefined),i
CC(C)C#Cc1ccc2c(c1)O[C@@H](CN(C)C(=O)C1CC1)[C@@H](C)CN([C@@H](C)CO)S2(=O)=O,i
Cc1ccc2oc(Nc3nc(C)c(C)c(C)n3)nc2c1,i
COc1ccc2cc3cc(C(=O)NCc4cccs4)oc3nc2c1,69.9
O=C(O)C1C2CC3OC(=O)C1C3C2 (centres undefined),i
N#Cc1cc(Oc2cccc3cccnc23)c(-n2nnc3ccccc32)cc1C#N,138.7
COc1ccccc1C#Cc1ccc([C@H]2[C@H](C#N)N(C(=O)C3CCCC3)[C@H]2CO)cc1,i
CN(C)CCOc1ccc(/C(=C(/CCCl)c2ccccc2)c2ccccc2)cc1,109
COc1ccc(S(=O)(=O)N(C)C[C@@H]2Oc3cc(C#CC4CC4)ccc3S(=O)(=O)N([C@H](C)CO)C[C@H]2C)cc1,58.9
COc1ccc(COc2cc(-c3cccc(OC)c3)nc3ccc(NC(=O)c4cccnc4)cc23)cc1,53
CCC(C)(C)n1nnnc1C(c1cccnc1)N1CCCC(C)C1 (centres undefined),i
Cc1ccc(-n2c(SCC(N)=O)nnc2-c2ccc(S(=O)(=O)N3CCCCC3)cc2)c(C)c1,63
Cc1cc(F)cc(-c2cc(C(=O)NCc3ccccc3)[nH]n2)c1,i
C[C@@H](C(=O)Nc1nc2ccc(F)cc2s1)N1C(=O)C2CC=CCC2C1=O (some centres undefined),i
CCOC(=O)C1=C(C)NC(=O)NC1c1ccccc1Cl (centres undefined),57
On1onc2c3cc(-c4ccccc4)nc3ccc21,620.5
COc1ccc(/C=N/Nc2nc3ccccc3[nH]2)c(OC)c1OC,i
c1ccc(-c2cc(-c3ccccc3)n3ncnc3n2)cc1,i
Cc1ccc(C)c(C(=O)Cn2ncc(Cl)c(Cl)c2=O)c1,485
CCO[C@H]1OC(C(=O)Nc2ccccc2)=C[C@@H](c2csc3ccccc23)[C@@H]1CCCO,i
N#Cc1ccc(CCc2ccccc2)[nH]c1=O,i
Cc1nnnn1/C(=C\c1ccccc1)C(=O)OCC(=O)Nc1cccc(S(=O)(=O)N(C)C)c1,96.4
SMILES,PGC1a Ac signal
CC1C(=O)C(C)(C)C(=O)OC1c1ccccc1 (centres undefined),i
CC(C)(C)NC(=O)Cn1nnc(-c2ccccc2NC(=O)c2ccco2)n1,i
O=C(Nc1ccccc1F)N1CCCCN2[C@H](CO)[C@H](c3ccc(C#Cc4ccccc4)cc3)[C@H]2C1,72
CC(C)Oc1ccc2nnnn2n1,i
CCOC(=O)C1(Cc2cccc(F)c2)CCN(Cc2ccc(COC)o2)CC1,i
Clc1ccc(Oc2cccc(/C=N/n3cnnc3)c2)cc1,i
CCOCCCNC(=O)c1ccccc1SC,i
Cc1ccccc1OCC(=O)OCC(=O)NCc1ccc2c(c1)OCO2,68
O=C1C=CCCN1C(=O)/C=C/c1cccc(Br)c1,i
O=c1[nH]c(/C=C/c2ccc([N+](=O)[O-])cc2)c([N+](=O)[O-])c(=O)[nH]1,i
CN(CCc1ccccc1)C(=O)c1ccc(NC(=O)Cc2ccc(NC(=O)C3CCN(C(=O)C4CCCCC4)CC3)cc2)cc1,i
CCCCCSc1nnc(C)c(=O)[nH]1,i
CC(C)(C)c1ccc(OCCSc2nc3ccccc3n2CC(=O)O)cc1,i
COC(=O)c1c(C)oc(C)c1S(=O)(=O)Nc1ccccc1,i
COc1ccc(NC(=O)Cn2ncc(Cl)c(Cl)c2=O)cc1S(=O)(=O)N1CCOCC1,105
COc1cccc2sc(Nc3nc(-c4ccccn4)cs3)nc12,60
CCCc1nnc(NC(=O)CN2CCOCC2)s1,93
O=C(CCCc1nc(-c2ccccc2Cl)no1)NCc1cccnc1,98.0
C[C@H](CO)N1C[C@H](C)[C@H](CN(C)Cc2ccc(Oc3ccccc3)cc2)Oc2c(NC(=O)Nc3ccc4c(c3)OCO4)cccc2C1=O,i
O=C1CCCc2ccccc2N1Cc1ccc(Cl)cc1Cl,i
Nc1nnc(CC(=O)N/N=C/c2ccccc2OCc2ccc(F)cc2)s1,i
CNC[C@@H](CC1CCCCC1)NC[C@H](CC(C)C)NCCc1cccc(C(F)(F)F)c1,i
O=C(CSc1nc2ccc(Cl)cc2[nH]1)c1ccc2c(c1)OCO2,i
NC1=C(Br)C(=O)c2ncccc2C1=O,i
CSc1n[nH]c(NCc2ccccc2)n1,i
SMILES,PGC1a Ac signal
N#CC1(NC(=O)Cn2ncc(Cl)c(Cl)c2=O)CCCCC1,98
CO[C@H]1CN(C)C(=O)c2cc(NC(=O)Nc3ccc(Cl)cc3)ccc2OC[C@H](C)NC[C@@H]1C,i
Cc1ccccc1-n1nnnc1Sc1nnnn1-c1ccccc1,i
Cc1cccc(-c2nsc(SCC(=O)N3CCCC3)n2)c1,i
C[C@@H]1CN([C@H](C)CO)S(=O)(=O)c2ccc(C3=CCCCC3)cc2O[C@H]1CN(C)Cc1ccccc1,i
COc1cccc(N2C(=NC(=O)c3ccccc3)SC3CS(=O)(=O)CC32)c1 (centres undefined),i
CCC(=O)N1C[C@H](C)[C@H](OC)CN(C)C(=O)c2cc(NC(=O)c3cnccn3)ccc2OC[C@@H]1C,i
COc1ccc(C(=O)N/N=C(/C)c2cccc(NC(=O)c3ccccc3F)c2)cc1,i
CC1(Cc2cc(Cl)ccc2C(F)(F)F)C(=O)Nc2ccc(S(=O)(=O)NC3CCCCC3)cc21 (centres undefined),86
COCCCNC(=O)c1cc(=O)n(Cc2ccc(Cl)cc2)c2ccccc12,i
O=C(CCl)NCc1cc(-c2ccc(Cl)cc2)no1,51.9
C[C@@H]1CN([C@H](C)CO)C(=O)c2cc(C#CC3CC3)cnc2O[C@H]1CN(C)C(=O)Nc1ccc(F)cc1,i
Cc1c(CCOC(=O)CC23CC4CC(CC(C4)C2)C3)sc[n+]1Cc1ccccc1,60.9
CCn1c(CSc2nnc3ccccn23)nc2cc(C(=O)O)ccc21,i
CCOc1ccc(N2C(=O)Cc3ccccc3C2=O)cc1,i
O=C(N/N=C/c1cccc([N+](=O)[O-])c1)C1COc2ccccc2O1 (centres undefined),188.4
COc1ccc(CCNc2ccc(C(CC(N)=O)NC(=O)c3cc(C)cc(C)c3)cc2[N+](=O)[O-])cc1 (centres undefined),i
CCOC(=O)C1=C(Nc2ccccc2)OCC1=O,i
CNC[C@H]1Oc2ncc(C#CC3CCCCC3)cc2C(=O)N([C@H](C)CO)C[C@H]1C,i
COc1ccc(C#Cc2ccc([C@@H]3[C@H](CO)N4CCCCN(C(=O)Nc5ccccc5)C[C@@H]34)cc2)cc1,78
CCN1/C(=C/C(C)=C/c2sc3ccccc3[n+]2CC)Sc2ccccc21,97.6
O=C(Nc1ccccc1Cl)c1ccc([N+](=O)[O-])o1,65.8
O=C(O)Cn1cc(C(=O)C(F)(F)F)c2ccccc21,i
COc1cc(O)c(C(CC(=O)N2CCOCC2)c2ccc(N(C)C)cc2)c(OC)c1 (centres undefined),i
Cc1ccc(Cl)cc1N1CCN(C(=O)CSc2nnc3n2C(C)(C)Cc2ccccc2-3)CC1,51.8
